Assay results: BindingDB's records for doi:10.1021/jm4005048 (Northwestern University, 2013)

Biological target: Voltage-dependent L-type calcium channel subunit alpha-1C (Oryctolagus cuniculus, UniProt P15381)
Assay: Antagonist activity at rabbit CaV1.2alpha1C transfected in HEK293 cells by FLIPR assay
Method in brief: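 HEK293 cells stably transfected with rabbit CaV1.2α1C cDNA, plated at 4 × 10⁴ cells/well and cultured 4 days in DMEM with 10% FBS. Calcium influx is read on a FLIPR Tetra with a Fluo-8 no-wash calcium dye.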

Voltage-dependent L-type calcium channel subunit alpha-1C, sequence (P15381 whole entry): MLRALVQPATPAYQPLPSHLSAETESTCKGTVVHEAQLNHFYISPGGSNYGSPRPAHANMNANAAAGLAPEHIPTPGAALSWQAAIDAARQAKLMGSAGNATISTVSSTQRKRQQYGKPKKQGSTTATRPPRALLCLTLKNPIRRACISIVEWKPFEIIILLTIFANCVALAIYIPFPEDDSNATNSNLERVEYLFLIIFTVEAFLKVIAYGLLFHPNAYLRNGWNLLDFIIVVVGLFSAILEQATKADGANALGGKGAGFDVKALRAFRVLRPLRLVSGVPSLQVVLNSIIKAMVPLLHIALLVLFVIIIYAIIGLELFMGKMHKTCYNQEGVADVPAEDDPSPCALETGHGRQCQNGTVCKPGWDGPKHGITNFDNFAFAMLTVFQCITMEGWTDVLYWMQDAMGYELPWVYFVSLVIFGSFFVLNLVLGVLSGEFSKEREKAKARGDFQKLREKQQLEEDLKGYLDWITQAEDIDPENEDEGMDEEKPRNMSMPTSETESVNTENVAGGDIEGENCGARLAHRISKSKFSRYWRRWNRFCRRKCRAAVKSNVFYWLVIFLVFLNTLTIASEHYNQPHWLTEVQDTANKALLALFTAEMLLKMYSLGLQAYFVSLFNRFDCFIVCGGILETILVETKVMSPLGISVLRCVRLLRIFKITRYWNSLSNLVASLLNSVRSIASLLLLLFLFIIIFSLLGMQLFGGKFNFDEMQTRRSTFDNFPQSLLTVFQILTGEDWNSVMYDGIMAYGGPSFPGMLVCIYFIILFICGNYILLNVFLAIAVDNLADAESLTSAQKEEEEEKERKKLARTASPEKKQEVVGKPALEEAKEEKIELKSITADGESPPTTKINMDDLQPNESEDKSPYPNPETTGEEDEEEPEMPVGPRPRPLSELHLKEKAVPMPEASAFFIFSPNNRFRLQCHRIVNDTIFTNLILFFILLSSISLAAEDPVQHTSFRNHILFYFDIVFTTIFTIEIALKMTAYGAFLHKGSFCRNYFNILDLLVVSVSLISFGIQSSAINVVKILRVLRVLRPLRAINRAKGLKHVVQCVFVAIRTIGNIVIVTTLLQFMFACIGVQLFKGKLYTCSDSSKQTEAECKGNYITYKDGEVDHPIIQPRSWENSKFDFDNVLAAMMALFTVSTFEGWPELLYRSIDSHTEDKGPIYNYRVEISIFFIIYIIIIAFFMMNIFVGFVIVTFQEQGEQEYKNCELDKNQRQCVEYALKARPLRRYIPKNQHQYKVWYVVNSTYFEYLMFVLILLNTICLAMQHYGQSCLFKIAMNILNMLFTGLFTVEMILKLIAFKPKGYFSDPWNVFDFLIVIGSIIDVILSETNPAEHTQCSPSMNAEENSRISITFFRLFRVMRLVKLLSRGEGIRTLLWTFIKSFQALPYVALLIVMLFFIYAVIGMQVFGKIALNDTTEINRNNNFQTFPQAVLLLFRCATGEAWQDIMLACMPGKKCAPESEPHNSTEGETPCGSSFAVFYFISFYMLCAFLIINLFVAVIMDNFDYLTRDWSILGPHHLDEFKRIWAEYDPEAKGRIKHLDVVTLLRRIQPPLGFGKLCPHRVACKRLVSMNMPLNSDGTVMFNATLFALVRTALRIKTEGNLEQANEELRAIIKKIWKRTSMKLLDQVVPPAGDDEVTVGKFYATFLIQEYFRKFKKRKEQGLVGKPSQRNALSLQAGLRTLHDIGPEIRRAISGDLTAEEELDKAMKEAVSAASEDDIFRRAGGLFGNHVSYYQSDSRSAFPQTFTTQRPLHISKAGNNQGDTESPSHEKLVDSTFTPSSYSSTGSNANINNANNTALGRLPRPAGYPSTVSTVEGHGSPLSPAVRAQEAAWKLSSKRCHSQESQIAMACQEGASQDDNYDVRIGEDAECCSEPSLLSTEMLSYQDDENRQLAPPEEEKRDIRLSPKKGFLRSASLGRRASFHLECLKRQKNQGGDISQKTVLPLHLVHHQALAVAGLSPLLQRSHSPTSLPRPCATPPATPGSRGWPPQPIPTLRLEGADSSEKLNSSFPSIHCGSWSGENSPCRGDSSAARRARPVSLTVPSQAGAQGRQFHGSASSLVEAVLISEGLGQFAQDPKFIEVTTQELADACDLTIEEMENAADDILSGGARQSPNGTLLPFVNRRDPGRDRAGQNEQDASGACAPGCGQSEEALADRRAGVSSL

Structure (SMILES)	IC50 [µM]
O=c1cc(O)n(CCc2cccc(C(F)(F)F)c2)c(=O)n1[C@@H]1C[C@@H]2CC[C@H]1C2	100
O=c1cc(O)n(CCc2cccc(C(F)(F)F)c2)c(=O)n1[C@H]1C[C@H]2CC[C@@H]1C2	> 100
CC(Cn1c(O)cc(=O)n(C2CC3CCC2C3)c1=O)c1cccc(Cl)c1 (stereo not given)	5.1
CC(C)(Cn1c(O)cc(=O)n(C2CCCC2)c1=O)c1cccc(Cl)c1	12.6
O=c1cc(O)n(CC2(c3ccc(Cl)cc3)CC2)c(=O)n1C1CCCC1	> 100
COC(=O)[C@H](Cc1ccccc1)n1c(O)cc(=O)n(C2CCCC2)c1=O	> 100
O=c1cc(O)n(CCC(c2ccccc2)c2ccccc2)c(=O)n1C1CCCC1	4.7
O=c1cc(O)n(-c2cccc(C(F)(F)F)c2)c(=O)n1C1CCCC1	> 100
C[C@H](c1cccc2ccccc12)n1c(O)cc(=O)n(CCc2cccc(Cl)c2)c1=O	10
CCOC(=O)[C@@H]1CCC[C@@H]1n1c(=O)cc(O)n(CCc2cccc(Cl)c2)c1=O	12.6
O=c1cc(O)n(CCc2cccc(Cl)c2)c(=O)n1[C@H]1CCC[C@@H]1O	> 100
O=C(O)[C@H]1CC[C@@H](n2c(=O)cc(O)n(CCc3cccc(Cl)c3)c2=O)C1	> 100
C[C@H]1[C@H](n2c(=O)cc(O)n(CCc3ccc(Cl)cc3)c2=O)C[C@@H]2C[C@H]1C2(C)C	> 100
CC1(C)[C@@H]2CC[C@H](Cn3c(=O)cc(O)n(CCc4ccc(Cl)cc4)c3=O)[C@H]1C2	> 100
CC1(C)[C@@H]2CC[C@@]1(C)[C@@H](n1c(=O)cc(O)n(CCc3ccc(Cl)cc3)c1=O)C2	> 100
O=c1cc(O)n(CCc2ccc(Cl)cc2)c(=O)n1[C@H]1C[C@H]2CC[C@@H]1C2	100
O=c1cc(O)n(CCc2ccc(Cl)cc2)c(=O)n1C[C@H]1CCCO1	> 100
C[C@H](C1CCCCC1)n1c(=O)cc(O)n(CCc2ccc(Cl)cc2)c1=O	> 100
C[C@@H]1[C@@H](n2c(=O)cc(O)n(CCc3cccc(Cl)c3)c2=O)C[C@H]2C[C@@H]1C2(C)C	> 100
C[C@H]1[C@H](n2c(=O)cc(O)n(CCc3cccc(Cl)c3)c2=O)C[C@@H]2C[C@H]1C2(C)C	> 100
CC1(C)[C@@H]2CC[C@@]1(C)[C@@H](n1c(=O)cc(O)n(CCc3cccc(Cl)c3)c1=O)C2	> 100
O=c1cc(O)n(CCc2cccc(Cl)c2)c(=O)n1[C@@H]1C[C@@H]2CC[C@H]1C2	> 100
O=c1cc(O)n(CCc2cccc(Cl)c2)c(=O)n1[C@H]1C[C@H]2CC[C@@H]1C2	> 100
C[C@H](C1CCCCC1)n1c(=O)cc(O)n(CCc2cccc(Cl)c2)c1=O	> 100
C[C@@H](C1CCCCC1)n1c(=O)cc(O)n(CCc2cccc(Cl)c2)c1=O	> 100
CC1(C)CCC[C@H]1n1c(=O)cc(O)n(CCc2cccc(Cl)c2)c1=O	4.7
O=c1cc(O)n(CCc2cccc(Cl)c2)c(=O)n1C1CCCC1	> 100
C[C@@H](C1CCCCC1)n1c(=O)cc(O)n(CCc2ccc(Cl)cc2)c1=O	> 100
C[C@H]1CCC[C@H]1n1c(=O)cc(O)n(CCc2ccc(Cl)cc2)c1=O	10
C[C@@H]1CCC[C@@H]1n1c(=O)cc(O)n(CCc2ccc(Cl)cc2)c1=O	5.1
